ChEMBL document CHEMBL3351534, “Design, synthesis and antimycobacterial evaluation of 1-(4-(2-substitutedthiazol-4-yl)phenethyl)-4-(3-(4-substitutedpiperazin-1-yl)alkyl)piperazine hybrid analogues” (Eur J Med Chem, 2014)
Values after ≈ are worked out from the molar mass of the structure shown.

Tests used:
[1] = tested on: Mycobacterium tuberculosis; experiment: Antimycobacterial activity against Mycobacterium tuberculosis H37Rv after 5 days by MABA method; format: functional; conditions: 120 h
Method in brief: (§1)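 MABA in 96-well plates against M. tuberculosis H37Rv. Compounds serially diluted 1:2 across columns, inoculum added, with medium-only and 3–5% DMSO solvent controls. Incubated 37 °C for 5 days. A 1:1 mix of 10× Alamar Blue and 10% Tween 80 was added and plates were reincubated 24 h at 37 °C. Blue read as no growth, pink as growth. MIC read from colour.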

[2] = Toxicity against mouse RAW264.7 cells assessed as inhibition of cell viability at 50 ug/mL after 72 hrs by MTT assay; format: cell-based; conditions: read-out: INH
Method in brief: (§2)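 RAW 264.7 cells were exposed to compounds for 72 h. Viability was then scored by the cells' conversion of MTT into a formazan product, using a non-radioactive cell proliferation kit. Results were expressed as percentage growth inhibition at a single high concentration and as an approximate IC50.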

[3] = Toxicity against mouse RAW264.7 cells assessed as inhibition of cell viability after 72 hrs by MTT assay; format: cell-based; method in brief: as §2
[4] = Selectivity index, ratio of IC50 for mouse RAW264.7 cells to MIC for Mycobacterium tuberculosis H37Rv; format: toxicity; conditions: read-out: Selectivity Index
Method in brief: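 SI = IC50/MIC. IC50 comes from an MTT assay on RAW 264.7 cells, with viability read as conversion of MTT to formazan after 72 h exposure and % inhibition recorded at 50 µg/mL. MIC comes from the M. tuberculosis H37Rv MABA (5 days at 37 °C, Alamar Blue colour read-out).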

[5] = tested on: Mycobacterium tuberculosis; experiment: Antimycobacterial activity against Mycobacterium tuberculosis H37Rv assessed as inhibition of microbial growth at 3.125 ug/mL after 5 days by MABA method; format: functional; conditions: 120 h; method in brief: as §1
[6] = tested on: Mycobacterium tuberculosis; experiment: Antimycobacterial activity against Mycobacterium tuberculosis H37Rv assessed as inhibition of microbial growth at 1.56 ug/mL after 5 days by MABA method; format: functional; conditions: 120 h; method in brief: as §1
[7] = tested on: Mycobacterium tuberculosis; experiment: Antimycobacterial activity against Mycobacterium tuberculosis H37Rv assessed as inhibition of microbial growth at 6.25 ug/mL after 5 days by MABA method; format: functional; conditions: 120 h; method in brief: as §1

SMILES: Nc1nc(-c2ccc(CCN3CCN(CCCN4CCN(c5ccccc5)CC4)CC3)cc2)cs1
- MIC [1]: 3.12 µg/mL (≈ 6.37 µM)
- cytotoxicity at 72 h, 50 ug/mL [2]: 35.6%
- IC50 at 72 h [3]: > 50 µg/mL
- selectivity ratio [4]: > 15
- inhibition at 3.125 µg/mL [5]: 99%

SMILES: Nc1nc(-c2ccc(CCN3CCN(CCCCN4CCN(c5ccccc5)CC4)CC3)cc2)cs1
- MIC [1]: 25 µg/mL (≈ 49.5 µM)

SMILES: CNc1nc(-c2ccc(CCN3CCN(CCCN4CCN(c5ccccc5)CC4)CC3)cc2)cs1
- MIC [1]: 50 µg/mL (≈ 99.1 µM)

SMILES: CNc1nc(-c2ccc(CCN3CCN(CCCCN4CCN(c5ccccc5)CC4)CC3)cc2)cs1
- MIC [1]: 12.5 µg/mL (≈ 24.1 µM)

SMILES: Cc1nc(-c2ccc(CCN3CCN(CCCN4CCN(c5ccccc5)CC4)CC3)cc2)cs1
- MIC [1]: 25 µg/mL (≈ 51 µM)

SMILES: Nc1nc(-c2ccc(CCN3CCN(CCCN4CCN(C(c5ccccc5)c5ccccc5)CC4)CC3)cc2)cs1
- MIC [1]: 3.12 µg/mL (≈ 5.38 µM)
- cytotoxicity at 72 h, 50 ug/mL [2]: 38.4%
- IC50 at 72 h [3]: > 50 µg/mL
- selectivity ratio [4]: > 15
- inhibition at 3.125 µg/mL [5]: 99%

SMILES: Nc1nc(-c2ccc(CCN3CCN(CCCCN4CCN(C(c5ccccc5)c5ccccc5)CC4)CC3)cc2)cs1
- MIC [1]: 3.12 µg/mL (≈ 5.25 µM)
- cytotoxicity at 72 h, 50 ug/mL [2]: 46.4%
- IC50 at 72 h [3]: > 50 µg/mL
- selectivity ratio [4]: > 15
- inhibition at 3.125 µg/mL [5]: 99%

SMILES: CNc1nc(-c2ccc(CCN3CCN(CCCN4CCN(C(c5ccccc5)c5ccccc5)CC4)CC3)cc2)cs1
- MIC [1]: 1.56 µg/mL (≈ 2.62 µM)
- cytotoxicity at 72 h, 50 ug/mL [2]: 31.8%
- IC50 at 72 h [3]: > 50 µg/mL
- selectivity ratio [4]: > 30
- inhibition at 1.56 µg/mL [6]: 99%

SMILES: CNc1nc(-c2ccc(CCN3CCN(CCCCN4CCN(C(c5ccccc5)c5ccccc5)CC4)CC3)cc2)cs1
- MIC [1]: 50 µg/mL (≈ 82.1 µM)

SMILES: Cc1nc(-c2ccc(CCN3CCN(CCCN4CCN(C(c5ccccc5)c5ccccc5)CC4)CC3)cc2)cs1
- MIC [1]: 6.25 µg/mL (≈ 10.8 µM)
- cytotoxicity at 72 h, 50 ug/mL [2]: 42.8%
- IC50 at 72 h [3]: > 50 µg/mL
- selectivity ratio [4]: > 7
- inhibition at 6.25 µg/mL [7]: 99%

SMILES: Nc1nc(-c2ccc(CCN3CCN(CCCN4CCN(c5ccccc5Cl)CC4)CC3)cc2)cs1
- MIC [1]: 50 µg/mL (≈ 95.2 µM)

SMILES: Nc1nc(-c2ccc(CCN3CCN(CCCCN4CCN(c5ccccc5Cl)CC4)CC3)cc2)cs1
- MIC [1]: 50 µg/mL (≈ 92.7 µM)

SMILES: CNc1nc(-c2ccc(CCN3CCN(CCCN4CCN(c5ccccc5Cl)CC4)CC3)cc2)cs1
- MIC [1]: 12.5 µg/mL (≈ 23.2 µM)

SMILES: CNc1nc(-c2ccc(CCN3CCN(CCCCN4CCN(c5ccccc5Cl)CC4)CC3)cc2)cs1
- MIC [1]: 3.12 µg/mL (≈ 5.65 µM)
- cytotoxicity at 72 h, 50 ug/mL [2]: 40.4%
- IC50 at 72 h [3]: > 50 µg/mL
- selectivity ratio [4]: > 15
- inhibition at 3.125 µg/mL [5]: 99%

SMILES: Cc1nc(-c2ccc(CCN3CCN(CCCN4CCN(c5ccccc5Cl)CC4)CC3)cc2)cs1
- MIC [1]: 50 µg/mL (≈ 95.4 µM)

SMILES: Nc1nc(-c2ccc(CCN3CCN(CCCN4CCN(c5ccc([N+](=O)[O-])cc5)CC4)CC3)cc2)cs1
- MIC [1]: 6.25 µg/mL (≈ 11.7 µM)
- cytotoxicity at 72 h, 50 ug/mL [2]: 36.5%
- IC50 at 72 h [3]: > 50 µg/mL
- selectivity ratio [4]: > 7
- inhibition at 6.25 µg/mL [7]: 99%

SMILES: Nc1nc(-c2ccc(CCN3CCN(CCCCN4CCN(c5ccc([N+](=O)[O-])cc5)CC4)CC3)cc2)cs1
- MIC [1]: 12.5 µg/mL (≈ 22.7 µM)

SMILES: Nc1nc(-c2ccc(CCN3CCN(CCCCCN4CCN(c5ccc([N+](=O)[O-])cc5)CC4)CC3)cc2)cs1
- MIC [1]: 6.25 µg/mL (≈ 11.1 µM)
- cytotoxicity at 72 h, 50 ug/mL [2]: 44.6%
- IC50 at 72 h [3]: > 50 µg/mL
- selectivity ratio [4]: > 7
- inhibition at 6.25 µg/mL [7]: 99%

SMILES: CNc1nc(-c2ccc(CCN3CCN(CCCN4CCN(c5ccc([N+](=O)[O-])cc5)CC4)CC3)cc2)cs1
- MIC [1]: 12.5 µg/mL (≈ 22.7 µM)

SMILES: CNc1nc(-c2ccc(CCN3CCN(CCCCN4CCN(c5ccc([N+](=O)[O-])cc5)CC4)CC3)cc2)cs1
- MIC [1]: 50 µg/mL (≈ 88.7 µM)

SMILES: Cc1nc(-c2ccc(CCN3CCN(CCCN4CCN(c5ccc([N+](=O)[O-])cc5)CC4)CC3)cc2)cs1
- MIC [1]: 50 µg/mL (≈ 93.5 µM)

SMILES: Nc1nc(-c2ccc(CCN3CCN(CCCN4CCN(c5ccccn5)CC4)CC3)cc2)cs1
- MIC [1]: 3.12 µg/mL (≈ 6.36 µM)
- cytotoxicity at 72 h, 50 ug/mL [2]: 38.1%
- IC50 at 72 h [3]: > 50 µg/mL
- selectivity ratio [4]: > 15
- inhibition at 3.125 µg/mL [5]: 99%

SMILES: Nc1nc(-c2ccc(CCN3CCN(CCCCN4CCN(c5ccccn5)CC4)CC3)cc2)cs1
- MIC [1]: 12.5 µg/mL (≈ 24.7 µM)

SMILES: CNc1nc(-c2ccc(CCN3CCN(CCCN4CCN(c5ccccn5)CC4)CC3)cc2)cs1
- MIC [1]: 12.5 µg/mL (≈ 24.7 µM)

SMILES: CNc1nc(-c2ccc(CCN3CCN(CCCCN4CCN(c5ccccn5)CC4)CC3)cc2)cs1
- MIC [1]: 25 µg/mL (≈ 48.1 µM)

SMILES: Cc1nc(-c2ccc(CCN3CCN(CCCN4CCN(c5ccccn5)CC4)CC3)cc2)cs1
- MIC [1]: 50 µg/mL (≈ 102 µM)

SMILES: NNC(=O)c1ccncc1 [ISONIAZID]
- MIC [1]: 0.05 µg/mL (≈ 0.365 µM)

SMILES: CO[C@H]1/C=C/O[C@@]2(C)Oc3c(C)c(O)c4c(O)c(c(/C=N/N5CCN(C)CC5)c(O)c4c3C2=O)NC(=O)/C(C)=C\C=C\[C@H](C)[C@H](O)[C@@H](C)[C@@H](O)[C@@H](C)[C@H](OC(C)=O)[C@@H]1C [RIFAMPIN]
- MIC [1]: 0.1 µg/mL (≈ 0.122 µM)
